Data: ChEMBL document CHEMBL1126595, “Studies directed toward the design of orally active renin inhibitors. 2. Development of the efficacious, bioavailable renin inhibitor (2S)-2-benzyl-3- [[(1-methylpiperazin-4-yl)sulfonyl]propionyl]-3-thiazol-4-yl-L-alanine amide of (2S,3R,4S)-2-amino-1-cyclohexyl-3,4-dihydroxy-6-methylheptane …” (J Med Chem, 1993)
In brackets after ≈: the same amount, converted by molar mass.

Tests used:
[1] = Integrated area under the plasma drug level-time curve was determined in systemic circulation after intraduodenal dose of 10 mg/kg in rat; type: ADME, organism-based; design: dose 10 mg/kg, route intraduodenal
Outline: (§1)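 Intraduodenal 10 mg/kg to anesthetized rats or ferrets. Compound dissolved in ethanol with 110 mol % HCl, then diluted in aqueous hydroxypropyl methylcellulose to 25% ethanol (10 mg/mL). Plasma sampled id rat 15, 30, 60, 120 min; id ferret 5, 15, 30, 60, 120, 180 min. Drug measured by renin inhibition assay or HPLC. AUC in ng h/mL. Bioavailability is relative to iv 1.0 mg/kg (rat) or 0.3 mg/kg (ferret).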

[2] = Partition coefficient in the octanol/water phase at pH 7.4; type: physicochemical
Outline: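 log P measured by octanol/water partition at pH 7.4.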

[3] = Bioavailability in ferret (dose 10 mg/kg i.d.); type: ADME, organism-based, Mustela putorius furo; settings: in vivo; outline: as §1
[4] = Bioavailability in the systemic circulation after 30 minutes was determined after intraduodenal dose of 10 mg/kg in rat by HPLC method; type: ADME, organism-based; settings: plasma (systemic circulation), read-out: Plasma level
Outline: (§2)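 Screening model in anesthetized rats given 10 mg/kg intraduodenally. Formulation was ethanol stock with 110 mol % HCl, diluted with aqueous hydroxypropyl methylcellulose to 25% ethanol. Systemic and portal blood drawn at 10 and 30 min in the same animals. Drug level (ng/mL) measured by HPLC or renin inhibition assay. Mean ± SEM, n = 3 unless noted.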

[5] = Bioavailability in rat (dose 10 mg/kg i.d.); type: ADME, organism-based; settings: in vivo; outline: as §1
[6] = Integrated area under the plasma drug level-time curve was determined in systemic circulation after intraduodenal dose of 10 mg/kg in ferret; type: ADME, organism-based, Mustela putorius furo; design: dose 10 mg/kg, route intraduodenal; outline: as §1
[7] = Bioavailability in the systemic circulation after 10 minutes was determined after intraduodenal dose of 10 mg/kg in rat by HPLC method; type: ADME, organism-based; settings: plasma (systemic circulation), read-out: Plasma level; outline: as §2
[8] = Peak concentration was determined in systemic circulation after intraduodenal dose of 10 mg/kg in ferret; type: ADME, organism-based, Mustela putorius furo; design: dose 10 mg/kg, route intraduodenal; settings: in vivo, read-out: Activity; outline: as §1
[9] = Peak concentration was determined in systemic circulation after intraduodenal dose of 10 mg/kg in rat; type: ADME, organism-based; design: dose 10 mg/kg, route intraduodenal; settings: in vivo, read-out: Activity; outline: as §1
[10] = Bioavailability in the portal circulation after 10 minutes was determined after intraduodenal dose of 10 mg/kg in rat by HPLC method; type: ADME, organism-based; settings: plasma (portal circulation), read-out: Plasma level; outline: as §2
[11] = Bioavailability in the portal circulation after 30 minutes was determined after intraduodenal dose of 10 mg/kg in rat by HPLC method; type: ADME, organism-based; settings: plasma (portal circulation), read-out: Plasma level; outline: as §2
Renin = biological target: T1, Renin (Homo sapiens, UniProt P00797); test: Inhibitory concentration against human plasma renin at pH 7.4; type: cell-free
T1 sequence (P00797 whole entry): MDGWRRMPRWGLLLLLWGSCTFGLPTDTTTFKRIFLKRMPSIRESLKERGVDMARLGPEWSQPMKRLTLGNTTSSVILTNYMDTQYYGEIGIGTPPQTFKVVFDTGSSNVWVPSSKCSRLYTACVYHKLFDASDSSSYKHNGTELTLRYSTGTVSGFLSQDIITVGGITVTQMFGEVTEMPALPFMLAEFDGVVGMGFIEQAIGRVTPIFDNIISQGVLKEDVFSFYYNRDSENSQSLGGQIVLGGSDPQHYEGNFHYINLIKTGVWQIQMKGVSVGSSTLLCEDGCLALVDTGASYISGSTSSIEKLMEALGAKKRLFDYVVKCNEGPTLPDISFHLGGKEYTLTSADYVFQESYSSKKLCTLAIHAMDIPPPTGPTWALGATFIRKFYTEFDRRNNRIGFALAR

[12] = Solubility at pH 7.4; type: physicochemical; settings: buffer
[13] = Bioavailability in the systemic circulation after 30 minutes was determined after intraduodenal dose of 10 mg/kg in rat by renin inhibition assay; type: ADME, organism-based; settings: plasma (systemic circulation), read-out: Plasma level; outline: as §2
[14] = Bioavailability in the systemic circulation after 10 minutes was determined after intraduodenal dose of 10 mg/kg in rat by renin inhibition assay; type: ADME, organism-based; settings: plasma (systemic circulation), read-out: Plasma level; outline: as §2
[15] = Bioavailability in the portal circulation after 10 minutes was determined after intraduodenal dose of 10 mg/kg in rat by renin inhibition assay; type: ADME, organism-based; settings: plasma (portal circulation), read-out: Plasma level; outline: as §2
[16] = Bioavailability in the portal circulation after 30 minutes was determined after intraduodenal dose of 10 mg/kg in rat by renin inhibition assay; type: ADME, organism-based; settings: plasma (portal circulation), read-out: Plasma level; outline: as §2

AUC [1] | logD [2] | bioavailability [3] | concentration at 0.5 h [4] | bioavailability [5] | AUC [6] | concentration at 10 min [7] | Cmax [8] | Cmax [9] | concentration at 10 min [10] | concentration at 0.5 h [11] | IC50 (Renin) | solubility [12] | concentration at 0.5 h [13] | concentration at 10 min [14] | concentration at 10 min [15] | concentration at 0.5 h [16] | Structure (SMILES)
1300 ng·h/mL | 3.89 | 80% | 550 ng/mL | 80% | 2000 ng·h/mL | 510 ng/mL | 790 ng/mL | 850 ng/mL | 1800 ng/mL | 1900 ng/mL | 3.9 nM | – | – | – | – | – | CC(C)C[C@H](O)[C@H](O)[C@H](CC1CCCCC1)NC(=O)[C@H](Cc1cscn1)NC(=O)[C@H](Cc1ccccc1)CS(=O)(=O)C1CN(C)C1
– | 4.01 | – | 190 ng/mL | – | – | 57 ng/mL | – | – | 400 ng/mL | 810 ng/mL | 1.3 nM | 120 µg/mL (≈ 173 µM) | – | – | – | – | CC(C)C[C@H](O)[C@H](O)[C@H](CC1CCCCC1)NC(=O)[C@H](Cc1cscn1)NC(=O)[C@@H](CC(=O)N(C)CCn1ccnc1)Cc1ccccc1
– | 3.11 | – | – | – | – | – | – | – | – | – | 9.4 nM | – | 450 ng/mL | 600 ng/mL | 1600 ng/mL | 780 ng/mL | CC(C)C[C@H](O)[C@H](O)[C@H](CC1CCCCC1)NC(=O)[C@H](Cc1cscn1)NC(=O)[C@@H](CC(=O)N(C)CCN(C)C)Cc1ccccc1
– | > 4.6 | – | – | – | – | – | – | – | – | – | 1.6 nM | 180 µg/mL (≈ 246 µM) | 570 ng/mL | 300 ng/mL | 3100 ng/mL | 3100 ng/mL | COCCOCOCCN(C)C(=O)C[C@@H](Cc1ccccc1)C(=O)N[C@@H](Cc1cscn1)C(=O)N[C@@H](CC1CCCCC1)[C@@H](O)[C@@H](O)CC(C)C
– | 4.15 | 85% | – | – | 1200 ng·h/mL | – | 860 ng/mL | – | – | – | 4.1 nM | – | 570 ng/mL | – | – | – | CC(C)C[C@H](O)[C@H](O)[C@H](CC1CCCCC1)NC(=O)[C@H](Cc1cscn1)NC(=O)[C@@H](CC(=O)N(C)CCN1CCOCC1)Cc1ccccc1
– | – | – | 50 ng/mL | – | – | 68 ng/mL | – | – | 1900 ng/mL | 370 ng/mL | 0.8 nM | 180 µg/mL (≈ 251 µM) | – | – | – | – | COCCOCOCCN(C)C(=O)C[C@@H](Cc1ccccc1)C(=O)N[C@@H](Cc1c[nH]cn1)C(=O)N[C@@H](CC1CCCCC1)[C@@H](O)[C@@H](O)CC(C)C
– | – | – | – | – | – | – | – | – | – | – | 37 nM | – | – | – | – | – | CC(C)C[C@H](O)[C@H](O)[C@H](CC1CCCCC1)NC(=O)[C@H](Cc1cscn1)NC(=O)[C@@H](CC(=O)NCCc1ccccn1)Cc1ccccc1
– | > 4.2 | – | – | – | – | – | – | – | – | – | – | – | 29 ng/mL | 22 ng/mL | 830 ng/mL | 500 ng/mL | CC(C)C[C@H](O)[C@H](O)[C@H](CC1CCCCC1)NC(=O)[C@H](Cc1cscn1)NC(=O)[C@H](Cc1ccccc1)CS(=O)(=O)C(C)(C)C
